Reference: ChEMBL document CHEMBL4177701, “A novel series of enoyl reductase inhibitors targeting the ESKAPE pathogens, Staphylococcus aureus and Acinetobacter baumannii” (Bioorg Med Chem, 2018)
Values after ≈ are worked out from the molar mass of the structure shown. Active and inactive are the calls of the source. The calls are words filed in the database; no cut-off is given here.

What was measured:
[1] = target: T1, Enoyl-[acyl-carrier-protein] reductase [NADPH] FabI (Staphylococcus aureus, UniProt Q6GI75); experiment: Inhibition of Staphylococcus aureus subsp. aureus Rosenbach ATCC 43300 FabI using crotonyl-CoA as substrate in presence of NADPH/NADH after 10 mins by fluorescence assay
T1 sequence (Q6GI75 whole entry): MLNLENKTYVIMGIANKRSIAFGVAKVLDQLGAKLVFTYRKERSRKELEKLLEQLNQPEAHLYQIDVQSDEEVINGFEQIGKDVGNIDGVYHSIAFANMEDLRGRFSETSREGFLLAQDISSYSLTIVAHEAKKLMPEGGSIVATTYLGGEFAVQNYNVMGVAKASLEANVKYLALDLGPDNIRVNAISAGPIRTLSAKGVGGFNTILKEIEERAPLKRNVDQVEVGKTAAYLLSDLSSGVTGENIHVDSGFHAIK
Outline: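 SaFabI enzyme, 300 nM, in 50 mM MES/100 mM NaCl with 200 μM NADPH, 0.1 mg/mL BSA, 0.01% triton; started with 400 μM crotonyl-CoA. NADPH fluorescence at 340/460 nm. Compounds 0.4 nM–200 μM. Slopes over first 10 min compared with DMSO control for % inhibition. At least two independent experiments, each in duplicate. Two-fold experimental uncertainty.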

[2] = Inhibition of Acinetobacter baumannii 2208 ATCC 19606 FabI using crotonyl-CoA as substrate in presence of NADPH/NADH after 10 mins by fluorescence assay; design: species or system Acinetobacter baumannii ATCC 19606 = CIP 70.34 = JCM 6841
Outline: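 AbFabI, 200 nM, in 50 mM MES/100 mM NaCl with 200 μM NADH, 0.1 mg/mL BSA and 0.01% triton. Reaction started with 300 μM crotonyl-CoA. NADH fluorescence read at 340/460 nm. Compounds tested at 0.4 nM–200 μM. Initial 10-min slopes were compared with a DMSO no-compound control. At least two independent experiments, each in duplicate; two-fold uncertainty.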

Staphylococcus aureus [3] = experiment: Antibacterial activity against Staphylococcus aureus RN4220 over-expressing FabI by microbroth dilution method; format: functional
Outline: (§1)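 Broth microdilution MIC; reported value is mean of at least two runs, within two-fold experimental uncertainty.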

Acinetobacter baumannii [4] = experiment: Antibacterial activity against Acinetobacter baumannii 2208 ATCC 19606 by microbroth dilution method; format: functional; conditions: ATCC 19606 = CIP 70.34 = JCM 6841 2208
Outline: (§2)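 Microbroth dilution MIC; each value is the mean of at least two runs, within two-fold experimental uncertainty.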

Escherichia coli [5] = experiment: Antibacterial activity against Escherichia coli BW25113 mutant by microbroth dilution method; format: functional; outline: as §1
[6] = target: T2, Enoyl-[acyl-carrier-protein] reductase [NADPH] FabI (Staphylococcus aureus) (UniProt Q6GI75); experiment: Binding affinity to Staphylococcus aureus subsp. aureus Rosenbach ATCC 43300 FabI by SPR assay
T2 sequence (whole entry): T1 sequence (Q6GI75 whole entry)

[7] = tested on: Acinetobacter baumannii ATCC 19606 = CIP 70.34 = JCM 6841; experiment: Binding affinity to Acinetobacter baumannii 2208 ATCC 19606 FabI by SPR assay
[8] = target: T1, Enoyl-[acyl-carrier-protein] reductase [NADPH] FabI; experiment: Competitive inhibition of Staphylococcus aureus subsp. aureus Rosenbach ATCC 43300 FabI using crotonyl-CoA as substrate in presence of NADPH/NADH after 10 mins by fluorescence assay
[9] = Competitive inhibition of Acinetobacter baumannii 2208 ATCC 19606 FabI using crotonyl-CoA as substrate in presence of NADPH/NADH after 10 mins by fluorescence assay; design: species or system Acinetobacter baumannii ATCC 19606 = CIP 70.34 = JCM 6841
Staphylococcus aureus [10] = experiment: Antibacterial activity against Staphylococcus aureus RN4220 by microbroth dilution method; format: functional; outline: as §1
Staphylococcus aureus [11] = experiment: Antibacterial activity against methicillin-resistant Staphylococcus aureus subsp. aureus Rosenbach ATCC 43300 by microbroth dilution method; format: functional; outline: as §1
Escherichia coli [12] = experiment: Antibacterial activity against Escherichia coli BW25113 harboring TolC deletion mutant by microbroth dilution method; format: functional; outline: as §1
Staphylococcus aureus [13] = experiment: Antibacterial activity against Staphylococcus aureus Newman by microbroth dilution method; format: functional; outline: as §2
Acinetobacter baumannii [14] = experiment: Synergistic antibacterial activity against Acinetobacter baumannii 2208 ATCC 19606 assessed as colistin MIC by checkerboard method; format: functional; conditions: ATCC 19606 = CIP 70.34 = JCM 6841 2208
Acinetobacter baumannii [15] = experiment: Synergistic antibacterial activity against Acinetobacter baumannii 2208 ATCC 19606 in presence of colistin by checkerboard method; format: functional; conditions: ATCC 19606 = CIP 70.34 = JCM 6841 2208
Acinetobacter baumannii [16] = experiment: Synergistic antibacterial activity against Acinetobacter baumannii 2208 ATCC 19606 assessed as fractional inhibitory concentration in presence of colistin by checkerboard method; format: functional, ATCC 19606 = CIP 70.34 = JCM 6841 2208

SMILES	IC50 [1] [µM]	IC50 [2] [µM]	MIC (Staphylococcus aureus [3]) [µg/mL]	MIC (Acinetobacter baumannii [4]) [µg/mL]	MIC (Escherichia coli [5]) [µg/mL]	Activity [6]	Activity [7]	Ki [8] [µM]	Ki [9] [µM]	Activity (Staphylococcus aureus [10])	Activity (Staphylococcus aureus [3])	MIC (Staphylococcus aureus [11]) [µg/mL]	MIC (Staphylococcus aureus [10]) [µg/mL]	MIC (Escherichia coli [12]) [µg/mL]	MIC (Staphylococcus aureus [13])	MIC (Acinetobacter baumannii [14]) [µg/mL]	MIC (Acinetobacter baumannii [15]) [µg/mL]	FIC (Acinetobacter baumannii [16])
COc1ccc(C2CCN(C(=O)/C=C/c3ccc(NC(C)=O)nc3)C2)cc1 (racemic)	3.6	> 200	> 200	> 200	> 200	Active	Active	1.3	> 100									
CC[C@H]1OC(=O)[C@H](C)[C@@H](O[C@H]2C[C@@](C)(OC)[C@@H](O)[C@H](C)O2)[C@H](C)[C@@H](O[C@@H]2O[C@H](C)C[C@H](N(C)C)[C@H]2O)[C@](C)(O)C[C@@H](C)C(=O)[C@H](C)[C@@H](O)[C@]1(C)O										Active	Active							
COc1ccc(C2CCN(C(=O)Cc3ccccc3Cl)C2)cc1 (racemic)		> 200		> 200		Active	Active	4.6	> 100			> 200	> 200	> 200				
O=C(Cc1cccc(F)c1F)N1CCC(c2ccc3c(c2)OCO3)C1 (racemic)		13.7		> 200	> 200	Active	Active	2	6.9			> 200	> 200					
COc1ccccc1C1CCN(C(=O)/C=C/c2ccc(NC(C)=O)cc2)C1 (racemic)	> 100	> 100	> 200	> 200	> 200	Active	Active	> 37.1	> 50			> 200						
COc1ccccc1C1CCN(C(=O)Cc2cccc(F)c2F)C1 (racemic)		7.4	> 200	> 200	> 200	Active	Active	1.1	3.7			100 (≈ 302 µM)	100 (≈ 302 µM)		100 µg/mL			
CC(=O)Nc1ccc(/C=C/C(=O)N2CCC(c3ccc4c(c3)OCO4)C2)cn1 (racemic)		8.5	> 200	> 200	> 200	Active	Active	0.4	4.3			> 200		> 200		1.56		
O=C(N[C@H](CO)[C@H](O)c1ccc([N+](=O)[O-])cc1)C(Cl)Cl										Active	Active							
CC(=O)Nc1ccc(CC(=O)N2CCC(c3ccccc3)C2)cc1 (racemic)	> 100	> 100	> 200	> 200		Active	Active	> 37.1	> 50			> 200		> 200				
O=C(Cc1ccccc1Cl)N1CCC(c2nccs2)C1 (racemic)		14	> 200	> 200	> 100	Active	Active	2.2	7			100 (≈ 326 µM)		> 100	163 µM	0.39	50	0.75
CC(C)S(=O)(=O)c1ccc(CC(=O)N2CCC(c3ccc4c(c3)OCO4)C2)cc1 (racemic)	> 100	> 100	> 200	> 200	> 200	Active	Active	> 37.1	> 50			> 200						
CC(=O)Nc1ccc(CC(=O)N2CCC(c3ccc4c(c3)OCO4)C2)cc1 (racemic)	> 100	> 100	> 200	> 200	> 200	Active	Active	> 37.1	> 50			> 200						
CN(C)[C@@H]1C(O)=C(C(N)=O)C(=O)[C@@]2(O)C(O)=C3C(=O)c4c(O)cccc4[C@@](C)(O)[C@H]3C[C@@H]12										Active	Active							
COc1ccccc1C1CCN(C(=O)Cc2ccccc2F)C1 (racemic)		2.1	100 (≈ 319 µM)	> 200	> 200	Active	Active	1.7	1.1			100 (≈ 319 µM)	50 (≈ 160 µM)		160 µM			
CN[C@@H]1[C@H](O[C@H]2[C@H](O[C@H]3[C@H](O)[C@@H](O)[C@H](N=C(N)N)[C@@H](O)[C@@H]3N=C(N)N)O[C@@H](C)[C@]2(O)C=O)O[C@@H](CO)[C@H](O)[C@H]1O										Active	Active							
CC(=O)Nc1ccc(CC(=O)N2CCC(c3nccs3)C2)cc1 (racemic)	> 100	> 100	> 200	> 200	> 200	Active	Active	> 37.1	> 50			> 200						
CC(=O)Nc1ccc(/C=C/C(=O)N2CCC(c3nccs3)C2)cn1 (racemic)		20		> 200	> 200	Active	Active	1.7	10			> 200	> 200	> 200	> 200 µg/mL	0.39	100	1
COc1ccccc1C1CCN(C(=O)Cc2ccc(NC(C)=O)cc2)C1 (racemic)	> 100	> 100	> 200	> 200	> 200	Active	Active	> 37.1	> 50			> 200						
CC(=O)Nc1ccc(/C=C/C(=O)N2CCC(c3ccccn3)C2)cn1 (racemic)		7.1		> 200	> 200	Active	Active	10.5	3.6			> 200	> 200	> 200	> 200 µg/mL	0.39	100	1
O=C(Cc1ccccc1F)N1CCC(c2ccc3c(c2)OCO3)C1 (racemic)		32	> 200	> 200	> 200	Active	Active	1	16			> 200						
CC(=O)Nc1ccc(/C=C/C(=O)N2CCC(c3ccccc3)C2)cn1 (racemic)		0.47	> 200	> 200		Active	Active	0.4	0.2			> 200	> 200	12.5 (≈ 37.3 µM)	> 200 µg/mL	3.1		
O=C(Cc1c(F)cccc1F)N1CCC(c2ccc3c(c2)OCO3)C1 (racemic)		54	> 200	> 200	> 200	Active	Active	0.9	27			> 200						
COc1ccc(C2CCN(C(=O)Cc3ccc(NC(C)=O)cc3)C2)cc1 (racemic)	> 100	> 100	> 200	> 200	> 200	Active	Active	> 37.1	> 50			> 200						
